Measured values taken from ChEMBL document CHEMBL1649213, “The arabinosyltransferase EmbC is inhibited by ethambutol in Mycobacterium tuberculosis” (2009).
≈ marks a conversion by molar mass, not a printed value.

Columns and labels:
Assay type in all cases: functional
[1] = test system: Mycobacterium tuberculosis; assay: Antimicrobial activity against Mycobacterium tuberculosis expressing EmbC M300L mutant gene after 48 hrs
Outline: (§1)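 Spot test: 20 µl exponential-phase culture spotted on 7H10 agar plus 10% OADC with EMB 0 to 128 µg/ml. Incubated at 37°C for 10 to 30 days, and growth scored against the drug-free lawn. MIC taken as the highest EMB concentration allowing growth.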

[2] = test system: Mycobacterium tuberculosis; assay: Antimicrobial activity against Mycobacterium tuberculosis expressing EmbC M300L mutant gene after 48 hrs by agar proportion method
[3] = test system: Mycobacterium tuberculosis; assay: Antimicrobial activity against Mycobacterium tuberculosis harboring Mycobacterium smegmatis embB M292I mutant gene after 48 hrs by agar proportion method
[4] = test system: Mycobacterium tuberculosis; assay: Ratio of MIC for Mycobacterium tuberculosis expressing wild type EmbC gene to MIC for Mycobacterium tuberculosis expressing EmbC D249G mutant gene
[5] = test system: Mycobacterium tuberculosis; assay: Antimicrobial activity against Mycobacterium tuberculosis harboring Mycobacterium smegmatis embB M292L mutant gene after 48 hrs by agar proportion method
[6] = test system: Mycobacterium tuberculosis; assay: Antimicrobial activity against Mycobacterium tuberculosis expressing EmbC M300V mutant gene after 48 hrs; outline: as §1
[7] = test system: Mycobacterium tuberculosis; assay: Antimicrobial activity against Mycobacterium tuberculosis expressing EmbC T270I mutant gene after 48 hrs by agar proportion method
[8] = test system: Mycobacterium tuberculosis; assay: Antimicrobial activity against Mycobacterium tuberculosis expressing EmbC D249G mutant gene after 48 hrs by agar proportion method
Outline: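 Agar proportion method: 10^4 CFU plated on 7H10-OADC with EMB or drug-free, and colonies counted after 4 weeks. MIC99 is the lowest concentration at which <1% of cells formed colonies.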

[9] = test system: Mycobacterium tuberculosis; assay: Antimicrobial activity against Mycobacterium tuberculosis expressing EmbC M300I mutant gene after 48 hrs by agar proportion method
[10] = test system: Mycobacterium tuberculosis; assay: Antimicrobial activity against Mycobacterium tuberculosis expressing EmbC M300I mutant gene after 48 hrs; outline: as §1
[11] = test system: Mycobacterium tuberculosis; assay: Antimicrobial activity against Mycobacterium tuberculosis harboring Mycobacterium smegmatis embB gene after 48 hrs by agar proportion method
[12] = test system: Mycobacterium tuberculosis; assay: Antimicrobial activity against Mycobacterium tuberculosis harboring Mycobacterium smegmatis embB M292V mutant gene after 48 hrs by agar proportion method
[13] = test system: Mycobacterium tuberculosis; assay: Antimicrobial activity against Mycobacterium tuberculosis embA V280M gene after 48 hrs by agar proportion method
[14] = test system: Mycobacterium tuberculosis; assay: Antimicrobial activity against Mycobacterium tuberculosis expressing EmbC T270I mutant gene after 48 hrs; outline: as §1
[15] = test system: Mycobacterium tuberculosis; assay: Antimicrobial activity against Mycobacterium tuberculosis expressing EmbC M300V mutant gene after 48 hrs by agar proportion method
[16] = test system: Mycobacterium tuberculosis; assay: Antimicrobial activity against Mycobacterium tuberculosis expressing EmbC D249G mutant gene after 48 hrs; outline: as §1

CC[C@@H](CO)NCCN[C@@H](CC)CO [ETHAMBUTOL]
MIC [1]: 0.5 µg/mL (≈ 2.45 µM) | MIC90 [2]: 0.5 µg/mL (≈ 2.45 µM) | MIC [3]: 3 µg/mL (≈ 14.7 µM) | Ratio [4]: 6 | MIC [5]: 8 µg/mL (≈ 39.2 µM) | MIC [6]: 0.5 µg/mL (≈ 2.45 µM) | MIC90 [7]: 1 µg/mL (≈ 4.89 µM) | MIC90 [8]: <0.5 µg/mL | MIC90 [9]: 1 µg/mL (≈ 4.89 µM) | MIC [10]: <3 µg/mL | MIC [11]: 8 µg/mL (≈ 39.2 µM) | MIC [12]: 3 µg/mL (≈ 14.7 µM) | MIC [13]: 4 µg/mL (≈ 19.6 µM) | MIC [14]: 4 µg/mL (≈ 19.6 µM) | MIC90 [15]: <0.5 µg/mL | MIC [16]: 0.5 µg/mL (≈ 2.45 µM)
